The sample as a whole holds a higher share of hits than the screen did.
AP complement = alternative pathway complement inhibition, orthogonal assay; inhibition, % at 5 µM; actives 0.08% (n = 62,000); Human serum alternative complement pathway, LPS-coated ELISA, C3 deposition; tested in compound mixtures;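 active means inhibition above 30% in each of the two pooled mixtures holding the compound, so the lower value exceeds 30%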
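Medium: diluted human serum in Mg2+-EGTA GVB++. Assay system: human serum complement alternative pathway, C3 deposition onto LPS. Also added: Plate-bound LPS. Technique: Anti-C3 ELISA, OD 450 nm. Measure: percent inhibition. Incubation: 1 h at 37 °C. Dosing: 5 µM each compound, pools of ten, 50 µM per pool.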
DAT uptake mod = changed human dopamine transporter uptake under cocaine IC80; LLC-PK1 hDAT cells, [14C]-dopamine uptake with cocaine IC80; actives deviate in either direction; Q01959; AID 449768; actives 1.3% (n = 110,000); B-score at 10 µM;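 active means Z score or B-score, a plate-position-corrected score, falls beyond the plate's 99.7% confidence bounds, in either direction; inactive means both scores lie inside the 99.7% bounds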
WNV protease inh = inhibitors of West Nile virus NS2B-NS3 protease. WNV NS2B-NS3 protease, fluorogenic substrate Ex360/Em465; stronger effect = lower value. P06935. actives 0.18% (n = 65,000). z-score (test concentration not listed). AID 577; in the data active means z-score below about -3
D1 allo mod = allosteric modulators of human D1 dopamine receptor; B-score at 10 µM; actives 5.9% (n = 58,000); P21728; HEK293 D1, CRE-luciferase, dopamine EC30 potentiation; actives deviate in either direction;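 active means luminescence count or its row- and column-corrected plate score outside the 99.7% band of the plate's sample wells, on either side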
Target sequence (P21728 whole entry, looked up): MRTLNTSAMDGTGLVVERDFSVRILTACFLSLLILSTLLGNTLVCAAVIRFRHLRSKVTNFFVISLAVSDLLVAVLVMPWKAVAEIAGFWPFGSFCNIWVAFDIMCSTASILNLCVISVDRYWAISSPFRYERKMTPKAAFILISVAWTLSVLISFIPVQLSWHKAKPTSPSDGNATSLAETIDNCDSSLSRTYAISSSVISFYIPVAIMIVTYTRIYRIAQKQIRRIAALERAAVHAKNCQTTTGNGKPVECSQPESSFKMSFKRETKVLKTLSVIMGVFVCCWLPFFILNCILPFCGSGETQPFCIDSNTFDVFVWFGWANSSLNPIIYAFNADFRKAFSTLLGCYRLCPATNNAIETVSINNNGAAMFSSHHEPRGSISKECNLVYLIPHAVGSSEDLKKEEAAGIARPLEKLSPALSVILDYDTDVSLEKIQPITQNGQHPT
A number is an active result; 0 = inactive; - = no result shown.

SMILES	AP complement	DAT uptake mod	WNV protease inh	D1 allo mod
O=c1c2c3nc4ccccc4nc3n(-c3ccc4c(c3)OCCO4)c2ncn1CC1CCCO1 (stereo unspecified)	0	-	0	0
COc1cccc(N=Nc2c(N)[nH]n3c(=O)cc(-c4ccccc4)nc23)c1	-	0	-	-
Cc1ccc(-n2nc3ccc(N)cc3n2)cc1	0	0	0	-4.4
COc1cc(C(=O)N(Cc2cc3cc(C)ccc3[nH]c2=O)CC2CCCO2)cc(OC)c1OC (stereo unspecified)	0	0	0	0
CCOC(=O)N1CCN(C(=O)CN(c2cccc(C(F)(F)F)c2)S(C)(=O)=O)CC1	0	-8.7	0	0
CCN(CC)CC#CCC(C)(c1ccccc1)c1ccccc1	-	0	-	-
CCOCCN1CCN(c2c(C)c(C)nc3cc(-c4cc(OC)cc(OC)c4)nn23)CC1	0	2.5	0	-
COc1ccc(CCNC(=O)C2CC(c3ccccc3F)=NO2)cc1 (stereo unspecified)	-	0	-	-
CCN1C=CC2=C(C#N)C(N)C(C#N)(C#N)C(c3ccccc3C(F)(F)F)C2C1 (stereo unspecified)	-	0	-	-
CCC(C)c1ccc(OCCn2cc(/C=N/NC(=O)CSc3nnc(C)s3)c3ccccc32)cc1 (stereo unspecified)	-	0	-	-
COc1ccc(-c2c3c(=O)n(C)c(=O)n(C)c3cn2Cc2cccnc2)cc1	0	-8.7	0	0
O=C1N=C(N2CCOCC2)SC1=C1CCCCC1	0	0	0	0
CCOC(=O)c1sc(NC(=O)c2ccc(Br)o2)cc1C	0	0	0	-3.9
Cc1cc(NS(=O)(=O)c2ccc(NC(=O)COc3ccccc3Cl)cc2)no1	0	0	0	0
CCCNc1nc(C)cc(-c2cc(C(=O)NC3CCCC3)on2)n1	-	0	-	-
CCOc1cc(S(=O)(=O)NCc2ccccn2)c(C)cc1C	0	-	0	0
CCOc1ccc(/C=N/n2cnnc2)cc1	0	0	0	0
COC(=O)c1[nH]c2ccc(C)cc2c1NC(=O)CN1CCN(C(=O)c2ccccc2)CC1	0	2.7	0	0
Cc1ccc(-n2c(C)cc(C(=S)N3CCOCC3)c2C)cc1C	-	0	-	-
Cc1cc(C)nc(SCc2nnc(SCC(=O)N3CCCc4ccccc43)o2)n1	0	3.3	0	0
O=C(CSC1=NCCS1)N1CCN(c2ccc(Cl)cc2)CC1	-	2.6	-	-
Cc1cc(NC(=O)NC(=O)c2ccc(F)cc2F)n[nH]1	0	0	0	-3.3
CC(C)OC(=O)CCc1nc2ccccc2[nH]c1=O	0	2.1	0	0
Cc1cc(C(=O)COC(=O)c2n[nH]c3ccccc23)c(C)n1C	0	0	0	-
C=CCc1ccccc1OCC(O)CN1CCN(Cc2ccc3c(c2)OCO3)CC1 (stereo unspecified)	0	0	0	-5.8
SMILES	AP complement	DAT uptake mod	WNV protease inh	D1 allo mod
CC1CC(NC(=O)c2cnc3n(c2=O)CCS3)CC(C)(C)C1 (stereo unspecified)	0	-2.6	0	0
CCOC(=O)c1cccc(NC(=O)CSc2nnc(C)n2Cc2ccccc2)c1	0	3.3	0	0
O=C(Cc1ccc(S(=O)(=O)N2CCOCC2)s1)NCC1CCCCC1	0	0	0	-7
COc1ccc2c(c1OC)C(=O)N(c1cccc(C(F)(F)F)c1)C2	0	0	0	-2.7
COc1cccc(C(=O)Nc2cccc(NC(C)=O)c2)c1	0	0	0	0
CNC(=O)CN(C#N)c1nc(N(C)C)nc(N(C)C)n1	0	-	0	0
CCC(c1nnnn1C(C)(C)C)N1CCN(c2cc(Cl)ccc2C)CC1 (stereo unspecified)	0	0	0	0
O=C(CCC1CCCC1)c1c(O)c2ccccc2oc1=O	0	-3.2	0	-3.1
COc1ccc(CC(=O)Nc2nccs2)cc1OC	-	-	0	-
COc1ccc2ccccc2c1CN1CCN(C)CC1	0	0	0	-2.4
CC(C)C(=O)N(Cc1cc2ccccc2[nH]c1=O)C(C)(C)C	0	0	0	0
O=c1c2ccccc2sc2ccc(C#CC3(O)CCCCC3)cc12	-	0	-	-
O=C1c2cccnc2C(=O)N1Cc1ccc(F)cc1	0	0	0	-1.2
O=C(/C=C/Nc1cccc(O)c1)c1ccccc1	0	0	0	-8.7
C=CCn1c(SCCCCCC)nc(O)cc1=O	-	0	0	0
Cc1ccc(S(=O)(=O)/N=C(/Nc2c(C)n(C)n(-c3ccccc3)c2=O)c2ccc(Cl)cc2)cc1	-	5.6	-	-
O=C(CSc1nc(-c2ccccc2)cc(C(F)(F)F)n1)N1CCOCC1	-	0	-	-
COc1ccccc1N(CC(=O)NCc1ccccc1)C(=O)CCC(=O)Nc1cc(C)ccn1	-	2.5	-	-
Cn1c(=O)c2c(O)cc(=O)n(-c3ccccc3)c2n(C)c1=O	0	0	0	0
CCCCN1CCc2c([nH]c3c(C)cccc23)C1=O	0	0	0	0
Cc1onc(-c2c(F)cccc2Cl)c1C(=O)NCc1ccccn1	0	0	0	-4.2
Cc1oc(-c2ccc(Cl)cc2)nc1CN1CCCC(C(=O)N2CCN(C(=O)c3ccco3)CC2)C1 (stereo unspecified)	0	0	0	-3.3
O=C(Cn1nc(-c2ccccc2)ccc1=O)NCCN1CCN(Cc2ccccc2)CC1	0	0	0	-5
Cc1ccc2cc(CN(CCCN3CCOCC3)C(c3nnnn3Cc3ccco3)C(C)C)c(=O)[nH]c2c1C (stereo unspecified)	-	3.7	-	-
CCOC(=O)N1CCC(n2c(SCC(=O)Nc3nccs3)nc3ccsc3c2=O)CC1	0	0	0	0
SMILES	AP complement	DAT uptake mod	WNV protease inh	D1 allo mod
Cc1nc(N2CCN(Cc3nc4ccccc4[nH]3)CC2)c2oc3ccccc3c2n1	0	2.5	0	-
Cc1ccc(N2C(=O)C3ON(c4ccccc4)C(c4ccncc4)C3C2=O)c(C)c1 (stereo unspecified)	-	0	0	-
Cc1oc(-c2ccc3c(c2)OCCO3)cc1C(=O)NC(CCC(=O)O)C(=O)O (stereo unspecified)	0	0	0	0
COc1ccc(-c2cc(C(F)F)n3ncc(C(=O)N4CCN(C)CC4)c3n2)cc1	-	0	-	-
C[N+]1(CCOc2ccc([N+](=O)[O-])cc2)CCOCC1	-	0	-	-
COc1ccc2c(c1OC)C(=O)N(c1cccc(C)c1)C2	0	0	0	0
COc1ccc2nc(SCC(=O)NC(C)(C)C)[nH]c2c1	0	0	0	-2.1
CC(C)NC(=O)c1ccccc1NC(=O)C1CCCO1 (stereo unspecified)	-	0	-	-
CCOC(=O)N1CCC(NC(=O)c2ccc3snnc3c2)CC1	0	2.8	0	0
CC[C@@H](C)[C@@H](C(=O)N1CCNCC1)n1cc(CCC(=O)O)nn1	-	0	-	-
CCC(=O)Nc1ccc2oc(-c3ccccc3Br)nc2c1	0	0	0	0
O=C(NC1CC2CCCC(C1)N2Cc1ccco1)NC12CC3CC(CC(C3)C1)C2 (stereo unspecified)	0	-7.4	0	0
O=C1C2C(c3ccccc3)CC=CC2[C@H](c2cccc([N+](=O)[O-])c2)N1Cc1ccccc1 (stereo partly specified)	-	0	-	-
COc1cc(NC(=O)Nc2cccc(Cl)c2)c(OC)cc1NC(=O)CN1CCCCC1	0	0	0	-4
O=C(CSc1nnc(Cc2ccccc2)o1)N1CCCc2ccccc21	0	2.6	0	0
Cc1ccc(Nc2nc(N3CCOCC3)c3ccccc3n2)cc1	0	0	0	-5.8
Cc1ccc(N=Nc2c(N)[nH]n3c(=O)cc(-c4ccccc4)nc23)cc1	-	1.6	-	-
CCOc1cccc(C(=O)NC(=S)Nc2ccc(N3CCCC3)cc2)c1	-	0.76	-	-
Cc1cc(-c2ccco2)n(CC(=O)O)n1	0	0	0	-4.3
